Data set [1] has as its system orthotopic U87 human glioblastoma (tumor tissue) in nude rats. In words: In vivo tumor MRI contrast enhancement kinetics. On the set-up: species or system rat. To be noted: i.v., 25 µmol of Gd / 250 g. An outline of the steps: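 Male athymic nude rats (rnu/rnu) received 5.10^5 U87 cells in 5 μL HBSS stereotactically into the right striatum (0.5 mm anterior, 2.7 mm lateral to bregma) under i.p. ketamine/xylazine. About 20 days later, nanoparticles were given intravenously in 500 µL, diluted in 9‰ NaCl from an iso-osmolar 100 mM Gd stock at pH ~7.4. Tumor MRI signal was normalized to pre-injection and contralateral tissue, and its decline from peak was followed.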

Data set [2] concerns MDA-MB-231 cells. The data set can be described thus: Photodynamic activity. The data set is classed as cell-based, human. To be noted: for DL50 (50% cell growth inhibitory light dose): 652 nm, 24 h incubation, MTT 24 h post-irradiation, six replicates.
Data set [3] in a line: UV/Vis absorption and fluorescence spectra. The data set is classed as physicochemical. To be noted: from UV/Vis calibration curve of free TPC. An outline of the steps: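 Absorption spectra were recorded by UV-visible spectrophotometry on ethanol suspensions of nanoparticles and free photosensitizer. Fluorescence spectra were acquired on a spectrofluorimeter with xenon lamp excitation and a thermostatted cell compartment at 25°C.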

For data set [4], the system named is recombinant chimeric neuropilin-1 (NRP-1) protein. The data set can be described thus: Competitive binding to recombinant NRP-1 protein. Particulars: 5 ng/mL biotinylated VEGF165, 2 µg/mL heparin, 2 h room temperature; n=3. An outline of the steps: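 Plates coated overnight at room temperature with recombinant chimeric NRP-1 (2 µg/mL in PBS), washed with PBS/0.05% Tween 20, and blocked with PBS/0.5% BSA for 1 h at 37°C. Biotinylated VEGF165 (5 ng/mL, with 2 µg/mL heparin) was added with increasing test nanoparticle concentrations, Gd-matched control nanoparticles, or excess unlabelled VEGF165 (0.5 µg/mL). Streptavidin-HRP colorimetric read-out at 450 nm was expressed relative to the no-competitor control, in triplicate.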

Data set [5] deals with MDA-MB-231 cells. In words: Photo-induced cytotoxicity, real-time impedance-based cell analysis. To be noted: first 24 h post-exposure, before light irradiation; mean of six replicates. On the set-up: species or system human. An outline of the steps:
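MDA-MB-231 cells were cultured in RPMI with 9% heat-inactivated FBS, penicillin/streptomycin and 2 mM L-glutamine at 37°C, 5% CO2. Cells were seeded at 10^4 per well on electrode plates, and impedance was read every 15 min. At 24 h, test nanoparticles were added at final photosensitizer concentrations of 0.05–10.00 µM, or Gd-matched control nanoparticles at 2.9–585.0 µM. Cells were kept in darkness for 24 h before washing, with six replicates. Cell index was calculated as background-subtracted impedance.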

A short description of data set [6]: Zeta potential measurement. It is filed as physicochemical. Particulars: ultrapure water, pH ~ 7.0, 5 mM gadolinium, 20°C, Zetasizer Nano ZS. In a few lines: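 Nanoparticles were suspended in ultrapure water at pH ~7.0 and 5 mM Gd and measured by electrophoretic light scattering (532 nm laser). Readings were taken 2.00 mm from the cell wall with an automatic attenuator at 20°C. Each sample ran 15 runs of 10 s, repeated three times.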

The test system of a further data set is neuropilin-1 (NRP-1). Particulars: receptor expressed in angiogenic vasculature; ref [19], [20], [22]; cited from earlier work.

Several values for one entry are separate records, joined by “and”; a condition that tells them apart may be missing. Identical values can stand only once.

On to H-ATWLPPR-OH [NP-TPC-ATWLPPR], for which the “Rate of decrease of tumor MRI contrast” value in data set [1] (decrease from maximum peak) is reported as -0.0072 .min^-1. Besides, the “Half-life in tumor tissue (T1/2)” value in data set [1] (semi-logarithmic presentation of MRI contrast enhancement decrease) was 1.604 h. The “DL50 (50% cell growth inhibitory light dose)” value in the data set with MDA-MB-231 cells [2] (0.1 µM TPC) was 9.16 J/cm^2 and 9.2 J/cm^2; in the data set with MDA-MB-231 cells [2] (1.0 µM TPC), 2.80 J/cm^2 and 2.8 J/cm^2. Moreover, the “Photocytotoxic effectiveness, 1.0 µM vs 0.1 µM TPC” value in the data set with MDA-MB-231 cells [2] (ratio of DL50 at 0.1 and 1.0 µM) is 3.3 times. For the same substance, the “TPC molecules per nanoparticle” value in data set [3] is ~ 1.7 TPC molecules per nanoparticle. For the same substance, in data set [4], the “Binding to NRP-1 (qualitative)” value is “greatly displaced”. Besides, the “Cell index before irradiation” value with MDA-MB-231 cells [5] is reported as “no decrease in cell index values”. For the same substance, the Zeta potential in data set [6] turned out to be 12.9±4 mV.
As for H-ATWLPPR-OH [ATWLPPR], the “NRP-1 targeting (qualitative)” value in the data set with neuropilin-1 (NRP-1) is on record as “selectively target NRP-1 receptor”.

Values taken from PMC3475218 (Theranostics, 2012).
